In article PMC4362967 (Chemistry & biology, 2015):
Where a SMILES comes first, the peptide text is derived from it. [ ]: non-standard residue; d: D form.

Columns and labels:
[1] = tested on: P. aeruginosa PA14 biofilms; assay: Flow cell biofilm assay with confocal microscopy; type: cell-based, Pseudomonas aeruginosa
In short: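 P. aeruginosa PA14 biofilms grown at 37°C in BM2 glucose minimal medium in flow chambers (1 × 4 × 40 mm channels). […] For eradication, test compound was first added after 2 days of growth. Cells were stained with LIVE/DEAD BacLight and imaged by confocal microscopy.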

[2] = tested on: A. baumannii mature biofilms; assay: Flow cell biofilm assay with confocal microscopy; type: cell-based, Acinetobacter baumannii; conditions: 0.8 μg/ml DJK-5 with tobramycin, added at day 2
In short: (§1)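 Biofilms grown at 37°C in BM2 glucose minimal medium in flow chambers (1 × 4 × 40 mm channels) for 72 h. Test compound, antibiotic or both were added to the flow-through medium at day 2 of biofilm formation. Combination levels were taken from checkerboard FIC results, with peptide levels lowered in some cases. Cells were stained with LIVE/DEAD BacLight and imaged by confocal microscopy with 3D reconstruction.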

[3] = tested on: S. enterica mature biofilms; assay: Flow cell biofilm assay with confocal microscopy; type: cell-based, Salmonella enterica; conditions: top FIC combination, added at day 2
In short: as §1

[4] = tested on: G. mellonella; assay: G. mellonella survival assay, uninfected; conditions: in vivo
[5] = tested on: E. coli mature biofilms; assay: Flow cell biofilm assay with confocal microscopy; type: cell-based, Escherichia coli; conditions: top FIC combination, added at day 2
In short: as §1

[6] = tested on: P. aeruginosa PAO1; assay: C. elegans survival assay, infected; type: in vivo, Caenorhabditis elegans; conditions: peptide 20 μg/ml, 25°C, average ± SD, n ≥ 12
[7] = tested on: Klebsiella pneumoniae mature biofilms; assay: Flow cell biofilm assay with confocal microscopy; type: cell-based; conditions: top FIC combination, added at day 2
In short: as §1

[8] = tested on: P. aeruginosa biofilm; conditions: relative to MIC; ref Overhage et al, 2008; cited from earlier work
[9] = tested on: P. aeruginosa; conditions: free swimming (planktonic) cells; ref Overhage et al, 2008; cited from earlier work

| Compound | biofilm inhibition in flow cells, combination with ciprofloxacin ([1]; 0.1 μg/ml of DJK-5 with 0.04 μg/ml of ciprofloxacin, added at day 0, 3 days) | eradication of 2-day-old biofilms, combination with ciprofloxacin ([1]; top FIC combination, added at day 2, P. aeruginosa PA14) | eradication of 2-day-old biofilms, combination with tobramycin [2] | eradication of 2-day-old biofilms, combination with ceftazidime [3] | G. mellonella survival (%) 24h No infection [4] [%] | G. mellonella survival (%) 48h No infection [4] [%] | eradication of 2-day-old biofilms, combination with ceftazidime [5] | C. elegans survival (%) 24h P. aeruginosa PAO1 ([6]; 24 h post infection) [%] | C. elegans survival (%) 48h post infection P. aeruginosa PAO1 ([6]; 48 h post infection) [%] | eradication of 2-day-old biofilms, combination with ciprofloxacin [7] | concentration active against P. aeruginosa biofilms [8] | MIC [9] [µg/mL] |
| --- | --- | --- | --- | --- | --- | --- | --- | --- | --- | --- | --- | --- |
| CC[C@@H](C)[C@@H](NC(=O)[C@@H](C)NC(=O)[C@@H](CCCNC(=N)N)NC(=O)[C@@H](Cc1c[nH]c2ccccc12)NC(=O)[C@@H](CCC(N)=O)NC(=O)[C@H](N)C(C)C)C(=O)N[C@H](CCCNC(=N)N)C(=O)N[C@@H](C(=O)N[C@H](CCCNC(=N)N)C(=O)N[C@@H](C(=O)N[C@@H](C(=O)N[C@H](CCCNC(=N)N)C(N)=O)[C@H](C)CC)C(C)C)C(C)C [DJK5] (H-[dV][dQ][dW][dR][dA][dI][dR][dV][dR][dV][dI][dR]-NH2; N-terminus and C-terminus assumed) | complete biofilm inhibition | much more limited dispersal but triggered cell death in remaining cells | eradication | eradication | 100 ± 0 | 100 ± 0 | not synergistic | 99 ± 2 | 96 ± 4 | eradication |  |  |
| LL-37: the human peptide LL-37, cationic host defense peptide |  |  |  |  |  |  |  |  |  |  | one sixteenth the MIC | > 64 |
